Source: ChEMBL document CHEMBL4808239, “Challenges of short substrate analogues as SARS-CoV-2 main protease inhibitors” (Bioorg Med Chem Lett, 2021)
pIC50: −log10 of the molar value. The source made the active and inactive calls. The calls are words filed in the database; no cut-off is given here. Starred links: 1 amine or outer side, 2 acyl side, 3 side chain; linkers in the order of their positions; H or OH if unused. Non-standard residues stand in square brackets, D forms with d. Residues, ends and D or L forms follow the SMILES beside them. X1 = N#Cc1cc(C[C@H](N[*:1])C(=O)[*:2])ccn1; Tle = CC(C)(C)[C@H](N)C(=O)O; Thz = O=C(O)[C@@H]1CSCN1; Abu = CC[C@H](N)C(=O)O

Assays:
[1] = target: Replicase polyprotein 1ab (Severe acute respiratory syndrome coronavirus 2, UniProt P0DTD1); experiment: Inhibition of SARS CoV-2 main protease using DABCYL-KTSAVLQ1SGFRKM-E(EDANS)-NH2 as substrate by FRET based assay
[2] = target: Replicase polyprotein 1ab (Severe acute respiratory syndrome coronavirus 2) (UniProt P0DTD1); experiment: Binding affinity to SARS CoV-2 15N/2H-labeled main protease assessed as chemical pertubations at 100 uM by 15HSQC-NMR spectrum analysis
Summary of the method: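 Wild-type main protease, ¹⁵N/²H-labelled, expressed with His6 tag, Ni-NTA purified and tag-cleaved. [¹⁵N,¹H]-HSQC spectra recorded at 25 °C (600/800 MHz) with and without compound and overlaid to look for chemical shift changes.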

Row | SMILES | pIC50 [1] | Activity [2]
1 | CC(C)C[C@H](NC(=O)[C@@H](NC(=O)[C@H](C)NC(=O)[C@H](C)NC(=O)[C@@H]1CSCN1)C(C)C)C(=O)N[C@@H](CCC(N)=O)C(=O)N[C@@H](C)C(=O)N[C@@H](Cc1ccnc(C#N)c1)C(N)=O (H-[Thz]AAVLQA[X1]-NH2) | < 4.00 | –
2 | CC(C)C[C@@H]1NC(=O)[C@H](CCCNC(=N)N)NC(=O)[C@H](C)NC(=O)[C@@H]2CSC(=N2)c2cc(ccn2)C[C@@H](C(N)=O)NC(=O)[C@H](CCC(=O)O)NC1=O | < 4.00 | –
3 | CC(C)C[C@@H]1NC(=O)[C@H](C(C)C)NC(=O)[C@H](C(C)C)NC(=O)[C@@H]2CSC(=N2)c2cc(ccn2)C[C@@H](C(N)=O)NC(=O)[C@H](CCC(=O)O)NC1=O | < 4.00 | –
4 | CC(C)C[C@@H]1NC(=O)[C@H](C(C)C)NC(=O)[C@H](C)NC(=O)[C@H](C)NC(=O)[C@@H]2CSC(=N2)c2cc(ccn2)C[C@@H](C(N)=O)NC(=O)[C@H](C)NC(=O)[C@H](CCC(N)=O)NC1=O | – | inactive
5 | CC(C)C[C@@H]1NC(=O)[C@H](C(C)C)NC(=O)[C@@H]2CSC(=N2)c2cc(ccn2)C[C@@H](C(N)=O)NC(=O)[C@H](CO)NC(=O)[C@H](CCC(N)=O)NC1=O | < 4.00 | –
6 | CC(C)C[C@@H]1NC(=O)[C@H](C(C)C)NC(=O)[C@H](C(C)C)NC(=O)[C@@H]2CSC(=N2)c2cc(ccn2)C[C@@H](C(N)=O)NC(=O)[C@H](CCC(N)=O)NC1=O | – | inactive
7 | CC[C@H](NC(C)=O)C(=O)N[C@H](C(=O)N[C@@H](CC(C)C)C(=O)N[C@@H](CCC(N)=O)C(N)=O)C(C)(C)C (Ac-[Abu][Tle]LQ-NH2) | < 4.00 | –
8 | CC(C)C[C@@H]1NC(=O)[C@H](C(C)C)NC(=O)[C@H](C)NC(=O)[C@H](C)NC(=O)[C@@H]2CSC(=N2)c2cc(ccn2)C[C@@H](C(N)=O)NC(=O)[C@H](C)NC(=O)[C@H](CC(N)=O)NC1=O | < 4.00 | –
